Series [1] can be described thus: Oral bioavailability in C57BL/6 mouse at 10 mg/kg. It is filed as ADME, organism-based. Conditions: in vivo. The procedure, abridged:
(§1)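 Male C57BL/6 mice were dosed intravenously at 0.5 mg/kg and orally at 10 mg/kg. Clearance and Vss were taken from the iv arm. Cmax, AUCinf, half-life and oral bioavailability were taken from the oral arm. Values are given as mean ± deviation.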

The next series concerns DLD-1. Kind of series: Antiproliferative against human DLD1 cells at 10 uM. The class given is functional, cell-based. The procedure, abridged: (§2)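 Colorectal lines (SW480, HCT116, DLD1, RKO) and non-colorectal lines (A549, HEK293) were incubated with compound for 3 days at concentrations up to 10 μM. Proliferation was compared with DMSO vehicle. Staurosporine and actinomycin D served as positive controls.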

For series [2], the species on record is Homo sapiens. Kind of series: Inhibition of against 2-(4-((2-(3-fluoro-4-(trifluoromethyl)phenyl)-4-methylthiazol-5-yl)methylthio)-2-methylphenoxy)acetic acid-induced PDK4 gene expression in human skeletal muscle cell at 10 to 10000 nM. It is filed as functional. A digest of the protocol: (§3)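 Human skeletal muscle cells were stimulated with PPARδ agonist to induce transcription of the target genes CPT1a and PDK4. Compound was co-tested at various doses, and antagonism of the agonist-stimulated expression was read out.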

The target of series [3] is T1, Peroxisome proliferator-activated receptor delta (Homo sapiens, UniProt Q03181).
T1 sequence (Q03181 whole entry): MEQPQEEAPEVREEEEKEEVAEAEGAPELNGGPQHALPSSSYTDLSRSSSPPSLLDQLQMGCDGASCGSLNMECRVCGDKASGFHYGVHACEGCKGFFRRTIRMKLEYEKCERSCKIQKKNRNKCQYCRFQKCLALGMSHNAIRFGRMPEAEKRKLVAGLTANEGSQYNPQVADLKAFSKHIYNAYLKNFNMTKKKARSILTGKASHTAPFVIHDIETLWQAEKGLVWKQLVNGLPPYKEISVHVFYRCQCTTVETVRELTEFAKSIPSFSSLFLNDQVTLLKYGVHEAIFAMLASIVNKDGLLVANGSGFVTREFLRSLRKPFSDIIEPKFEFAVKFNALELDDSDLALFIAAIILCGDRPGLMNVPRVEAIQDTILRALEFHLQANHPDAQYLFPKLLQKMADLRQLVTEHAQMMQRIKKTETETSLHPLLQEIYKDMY
Nature of the series: Inhibition of human PPARdelta receptor by ligand displacement assay.

Series [4] is described as follows: Clearance in C57BL/6 mouse at 0.5 mg/kg, iv. The class given is ADME, organism-based. Also noted: dose 0.5 mg/kg, route intravenous. Conditions: in vivo. The procedure, abridged:
as §1

Series [5] addresses T2, Peroxisome proliferator-activated receptor alpha (Homo sapiens, UniProt Q07869).
T2 sequence (Q07869 whole entry): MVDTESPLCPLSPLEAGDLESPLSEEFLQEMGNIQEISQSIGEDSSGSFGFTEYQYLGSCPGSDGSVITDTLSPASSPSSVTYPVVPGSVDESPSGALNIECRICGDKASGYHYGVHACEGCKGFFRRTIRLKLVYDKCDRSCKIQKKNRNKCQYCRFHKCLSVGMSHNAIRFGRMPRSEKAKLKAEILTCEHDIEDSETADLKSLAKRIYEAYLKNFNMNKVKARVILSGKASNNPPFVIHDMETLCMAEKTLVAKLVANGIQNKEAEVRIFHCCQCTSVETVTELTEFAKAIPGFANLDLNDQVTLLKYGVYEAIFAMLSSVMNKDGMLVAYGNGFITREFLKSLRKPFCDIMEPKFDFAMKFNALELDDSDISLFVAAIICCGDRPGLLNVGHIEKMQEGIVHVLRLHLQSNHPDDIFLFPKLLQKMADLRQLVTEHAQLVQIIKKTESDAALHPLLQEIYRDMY
Kind of series: Displacement of [3H]GW2433 from human PPARalpha receptor by ligand displacement assay. In general terms: In a radioligand displacement assay an active substance lowers the binding of a labelled ligand.

A short description of series [6]: Half life in C57BL/6 mouse at 10 mg/kg, po. It is filed as ADME, organism-based. Also noted: dose 10 mg/kg, route oral. Conditions: in vivo. A digest of the protocol: as §1
Another series deals with HCT-116. Nature of the series: Antiproliferative against human HCT116 cells at 10 uM. The class given is functional, cell-based. The procedure, abridged:
as §2

The test system of another series is RKO. Kind of series: Antiproliferative against human RKO cells at 10 uM. It is filed as functional, cell-based. The procedure, abridged:
as §2

Series [7] addresses T1, Peroxisome proliferator-activated receptor delta.
The test system of a further series is HEK293. Nature of the series: Antiproliferative against human HEK293 cells at 10 uM. It is filed as functional, cell-based. A digest of the protocol: as §2
Series [8] is described as follows: Volume of distribution at steady state in C57BL/6 mouse at 0.5 mg/kg, iv. Also on record: dose 0.5 mg/kg, route intravenous. Conditions: in vivo, read-out: Vdss. It is filed as ADME, organism-based. The procedure, abridged: as §1
A short description of series [9]: AUC (0 to infinity) in C57BL/6 mouse at 10 mg/kg, po. Conditions: plasma. Also noted: dose 10 mg/kg, route oral, time infinity. The class given is ADME, organism-based. A digest of the protocol: as §1
The nature of series [10]: Cmax in C57BL/6 mouse at 10 mg/kg, po. Conditions: in vivo. It is filed as ADME, organism-based. Also on record: dose 10 mg/kg, route oral. A digest of the protocol:
as §1

The next series relates to A549. Kind of series: Antiproliferative against human A549 cells at 10 uM. The class given is functional, cell-based. A digest of the protocol: as §2
The target in series [11] is T3, Peroxisome proliferator-activated receptor gamma (Homo sapiens, UniProt P37231).
T3 sequence (P37231 whole entry): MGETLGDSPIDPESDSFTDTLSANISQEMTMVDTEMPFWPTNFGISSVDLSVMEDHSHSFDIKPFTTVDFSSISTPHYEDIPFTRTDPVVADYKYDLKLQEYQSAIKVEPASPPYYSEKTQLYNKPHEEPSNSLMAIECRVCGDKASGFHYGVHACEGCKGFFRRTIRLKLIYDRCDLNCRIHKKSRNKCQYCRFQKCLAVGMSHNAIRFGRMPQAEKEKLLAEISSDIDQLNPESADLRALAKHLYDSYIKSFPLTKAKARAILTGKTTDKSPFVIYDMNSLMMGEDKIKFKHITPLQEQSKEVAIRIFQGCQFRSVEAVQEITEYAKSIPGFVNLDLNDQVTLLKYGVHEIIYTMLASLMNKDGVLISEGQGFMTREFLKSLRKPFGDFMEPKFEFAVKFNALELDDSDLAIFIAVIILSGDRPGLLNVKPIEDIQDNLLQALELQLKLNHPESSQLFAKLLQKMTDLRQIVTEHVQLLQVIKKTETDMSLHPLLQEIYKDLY
Kind of series: Inhibition of human PPARgamma receptor by ligand displacement assay.

For series [12], the species on record is Homo sapiens. Nature of the series: Inhibition of PDK4 gene expression in human skeletal muscle cell at 10 to 10000 nM. It is filed as functional. The procedure, abridged: (§4)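 Human skeletal muscle cells were treated with compound at various doses without added agonist. Basal CPT1a and PDK4 transcript expression was assessed.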
Series [13] is filed under the species Homo sapiens. Nature of the series: Inhibition of against 2-(4-((2-(3-fluoro-4-(trifluoromethyl)phenyl)-4-methylthiazol-5-yl)methylthio)-2-methylphenoxy)acetic acid-induced CPT1a gene expression in human skeletal muscle cell at 10 to 10000 nM. It is filed as functional. The procedure, abridged: as §3
Another series relates to SW480. Nature of the series: Antiproliferative against human SW480 cells at 10 uM. It is filed as functional, cell-based. A digest of the protocol:
as §2

The species named for series [14] is Homo sapiens. Nature of the series: Inhibition of CPT1a gene expression in human skeletal muscle cell at 10 to 10000 nM. The class given is functional. A digest of the protocol: as §4

Active and inactive are the calls of the source.

By bioavailability is commonly meant dose-corrected exposure relative to a reference, in per cent. Read a high bioavailability as much systemic uptake. Broadly, the IC50 is the concentration that inhibits the measured activity by half. One may read the clearance as the rate of elimination divided by the concentration. A high value points to a high capacity for elimination. In general, half-life refers to the time needed for the level to fall by half in the phase considered. A low value points to fast loss. Broadly, the AUC(0-inf) is total exposure, with the tail of the curve extrapolated. Broadly, the Cmax is the highest concentration seen after dosing.

`O=C(NCCS(=O)(=O)c1ccc(C(F)(F)F)cn1)c1ccc(Cl)cc1`: the bioavailability in series [1] came out at 77%. In addition, the result in the series on DLD-1, with HCT-116, in the series on RKO, with HEK293, in the series on A549 and in the series filed under Homo sapiens [12] was inactive. Further, the result in the series with SW480 was inactive. The outcome in the series filed under Homo sapiens [2], in the series filed under Homo sapiens [13] and in the series listed under Homo sapiens [14] was Active. Further, the IC50 in [3] is 200 nM; in series [5] it was > 10000 nM; in [7], 126 nM; in series [11], > 10000 nM. Moreover, the clearance in series [4] was 39 mL/min/kg. The half-life in [6] is 2.7 h. Further, the Vd in series [8] is 1.7 L/kg. In addition, in series [9], the area under the curve AUC(0-inf) came to 3340 ng·h/mL. In [10], this molecule yielded a Cmax of 881 ng/mL.

Turning to `O=C(NCCCS(=O)(=O)c1ccc(C(F)(F)F)cn1)c1ccc(OC(F)(F)F)cc1`, the IC50 in series [3] was 1260 nM; in series [5], > 10000 nM; in series [11] it was > 10000 nM.

Regarding `CC(C)Cc1ccc(C(=O)NCCS(=O)(=O)c2ccc(C(F)(F)F)cn2)cc1`, the IC50 in [3] is 316 nM; in [5], > 10000 nM; in [7] it was 200 nM; in series [11] it was > 10000 nM.

Regarding `O=C(NCCS(=O)(=O)c1ccc(C(F)(F)F)cn1)c1ccc(OC(F)(F)F)cc1`, the IC50 in [3] was 100 nM; in series [5] it was > 10000 nM; in series [11] it was > 10000 nM.

`O=C(NCCS(=O)(=O)c1ccc(C(F)(F)F)cn1)c1ccc(Cl)c(Br)c1`: the IC50 in [3] is 126 nM; in series [5], > 10000 nM; in series [7], 251 nM; in series [11] it was > 10000 nM.

Regarding `O=C(NCCS(=O)(=O)c1ccc(C(F)(F)F)cn1)c1ccc(-c2ccccc2)cc1`, the figures for the IC50 in series [3], in series [7] and in series [11] were 200 nM, 251 nM and > 10000 nM, respectively.

With `O=C(NCCS(=O)(=O)c1ccccn1)c1ccc(Cl)cc1`, the IC50 in series [3], in series [5] and in [11] was > 10000 nM each time.

Take `Cc1ccc(S(=O)(=O)CCNC(=O)c2ccc(Cl)cc2)nc1`: the IC50 in series [3], in [5] and in [11] was > 10000 nM throughout.

For the molecule `O=C(NCCS(=O)(=O)c1ccc(C(F)(F)F)cn1)c1ccc(Br)cc1F`, the IC50 in [3] is 50.1 nM; in [5], > 10000 nM; in [7], 79.4 nM; in series [11], > 10000 nM.

Turning to `O=C(NCCS(=O)(=O)c1ccc(C(F)(F)F)cn1)c1ccc(C2CCCCC2)cc1`, the IC50 in series [3] is 1000 nM; in series [5] it was > 10000 nM; in series [11], > 10000 nM.

Consider `COC(=O)c1sccc1S(=O)(=O)Nc1ccc(Nc2ccccc2)cc1OC`, for which the IC50 in series [5] and in [11] was > 10000 nM in each case.

For `O=C(NCCS(=O)(=O)c1ccc(C(F)(F)F)cn1)c1ccc(Cl)cc1Cl`, the IC50 in series [3] was 158 nM; in series [5], > 10000 nM; in series [7], 200 nM; in [11] it was > 10000 nM.

With `Cc1cc(C(=O)NCCS(=O)(=O)c2ccc(C(F)(F)F)cn2)ccc1Cl`, the IC50 in [3] was 126 nM; in series [5], > 10000 nM; in [7] it was 251 nM; in series [11], > 10000 nM.

Take `O=C(NCCCS(=O)(=O)c1ccc(C(F)(F)F)cn1)c1ccc(Cl)cc1`: the IC50 in series [3], in series [5] and in series [11] was > 10000 nM throughout.
